The values below come from ChEMBL document CHEMBL3351348, “Synthesis and biological evaluation of new simple indolic non peptidic HIV Protease inhibitors: the effect of different substitution patterns” (Bioorg Med Chem, 2014).

One assay in a line: Inhibition of HIV Protease using Abz-Thr-Ile-Nle-Phe(NO2)-Gln-Arg as fluorogenic substrate by fluorimetry. Set-up: species or system Human immunodeficiency virus.
Conditions: not given; call rule not given here
The method, boiled down:
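Commercial HIV-PR at 10 nm final, in pH 5.5 MES buffer (100 mM MES/NaOH, 400 mM NaCl, 1 mM EDTA, 1 mM DTT), 25 °C thermostated cuvette. Substrate at 30 μM final. Excitation 325 nm, emission 420 nm. Enzyme added after 1.5 min and inhibitor (DMSO stock) after a further 1 min, then read 10 min. IC50 from initial rates over several inhibitor concentrations, at least three independent experiments.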
One may read the IC50 as the concentration at which inhibition is half-maximal. With `CC(C)CN(C[C@@H](O)CNc1ccc2[nH]ccc2c1)S(=O)(=O)c1ccc([N+](=O)[O-])cc1`, the IC50 entry is given as “Not Active”.

Still in this assay, the particulars now being: read-out: IC50.
Turning to `COc1ccc(S(=O)(=O)N(CC(C)C)C[C@@H](O)CNc2cccc3[nH]ccc23)cc1OC`, the IC50 was 336 µM.
The same measure, in the same setting: the value for `CC(C)(C)NC(=O)[C@@H]1C[C@@H]2CCCC[C@@H]2CN1C[C@@H](O)CNc1cccc2[nH]ccc12` was 157 µM.
On the same count and under the same terms, the value for `CC(C)CN(C[C@@H](O)CNc1cccc2[nH]ccc12)S(=O)(=O)c1ccc([N+](=O)[O-])cc1` was 2630 µM; that for `CC(C)CN(C[C@@H](O)COC(=O)Nc1cccc2[nH]ccc12)S(=O)(=O)c1ccc([N+](=O)[O-])cc1` was 72 µM.
Still for that read-out and setting: the value for `CC(C)CN(C[C@@H](O)COC(=O)Nc1ccc2[nH]ccc2c1)S(=O)(=O)c1ccc([N+](=O)[O-])cc1` was 2 µM; that for `CC(C)(C)NC(=O)[C@@H]1C[C@@H]2CCCC[C@@H]2CN1C[C@@H](O)COC(=O)Nc1ccc2[nH]ccc2c1` was 606 µM; that for `COc1ccc(S(=O)(=O)N(CC(C)C)C[C@@H](O)CNc2ccc3[nH]ccc3c2)cc1OC` was 4400 µM.
Turning to `COc1ccc(S(=O)(=O)N(CC(C)C)C[C@@H](O)COC(=O)Nc2ccc3[nH]ccc3c2)cc1`, the IC50 worked out at 8 µM.
On the same count and under the same terms, the value for `COc1ccc(S(=O)(=O)N(CC(C)C)C[C@@H](O)COc2cccc3[nH]ccc23)cc1OC` was 336 µM; that for `CC(C)(C)NC(=O)[C@@H]1C[C@@H]2CCCC[C@@H]2CN1C[C@@H](O)COc1ccc2cc[nH]c2c1` was 138 µM.
On the same count and under the same terms, next, `CC(C)(C)NC(=O)[C@@H]1C[C@@H]2CCCC[C@@H]2CN1C[C@@H](O)COc1ccc2[nH]ccc2c1`: 14 µM; `CC(C)(C)NC(=O)[C@@H]1C[C@@H]2CCCC[C@@H]2CN1C[C@@H](O)COc1cccc2[nH]ccc12`: 24 µM.
Consider `COc1ccc(S(=O)(=O)N(CC(C)C)C[C@@H](O)COc2ccc3[nH]ccc3c2)cc1OC`, for which the concentration for half-maximal inhibition (IC50) worked out at 1 µM.
On to `CC(C)CN(C[C@@H](O)COc1ccc2cc[nH]c2c1)S(=O)(=O)c1ccc([N+](=O)[O-])cc1`, for which the IC50 came to 46 µM.
Still for that read-out and setting: next, `COc1ccc(S(=O)(=O)N(CC(C)C)C[C@@H](O)COc2ccc3cc[nH]c3c2)cc1OC`: 346 µM; `CC(C)(C)NC(=O)[C@@H]1C[C@@H]2CCCC[C@@H]2CN1C[C@@H](O)COC(=O)Nc1cccc2[nH]ccc12`: 50 µM; `CC(C)CN(C[C@@H](O)COc1ccc2[nH]ccc2c1)S(=O)(=O)c1ccc([N+](=O)[O-])cc1`: 10 µM.
Same read-out and setting: next, `COc1ccc(S(=O)(=O)N(CC(C)C)C[C@@H](O)COC(=O)Nc2ccc3[nH]ccc3c2)cc1OC`: 1400 µM; `CC(C)CN(C[C@@H](O)COc1cccc2[nH]ccc12)S(=O)(=O)c1ccc([N+](=O)[O-])cc1`: 346 µM.
As for `CC(C)(C)NC(=O)[C@@H]1C[C@@H]2CCCC[C@@H]2CN1C[C@@H](O)CNc1ccc2[nH]ccc2c1`, the IC50 worked out at 176 µM.
For `COc1ccc(S(=O)(=O)N(CC(C)C)C[C@@H](O)COC(=O)Nc2cccc3[nH]ccc23)cc1OC`, the half-inhibitory concentration (IC50) is 615 µM.
Same read-out and setting: the value for `CC(C)CN(C[C@@H](O)COc1ccc2[nH]ccc2c1)S(=O)(=O)c1ccc(N)cc1` was 12 µM.
